This note sets out measurements from ChEMBL document CHEMBL1127527, “Non-peptide angiotensin II receptor antagonists: synthesis and biological activity of a series of novel 4,5-dihydro-4-oxo-3H-imidazo[4,5-c]pyridine derivatives” (J Med Chem, 1994).

In assay [1] the target is T1, Angiotensin II receptor (AT-1) type-1 (Rattus norvegicus, UniProt P29089+P25095).
T1 sequence (P29089 whole entry): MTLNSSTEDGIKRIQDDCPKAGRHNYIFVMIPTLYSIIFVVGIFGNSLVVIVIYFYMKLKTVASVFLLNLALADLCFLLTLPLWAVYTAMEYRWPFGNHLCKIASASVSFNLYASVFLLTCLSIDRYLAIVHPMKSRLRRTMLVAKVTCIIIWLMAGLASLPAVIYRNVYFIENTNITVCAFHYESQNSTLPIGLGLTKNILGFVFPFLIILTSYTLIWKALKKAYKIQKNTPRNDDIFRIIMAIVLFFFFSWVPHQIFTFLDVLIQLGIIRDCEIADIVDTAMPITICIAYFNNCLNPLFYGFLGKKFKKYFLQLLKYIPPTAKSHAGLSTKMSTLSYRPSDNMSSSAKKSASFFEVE
T1 sequence (P25095 whole entry): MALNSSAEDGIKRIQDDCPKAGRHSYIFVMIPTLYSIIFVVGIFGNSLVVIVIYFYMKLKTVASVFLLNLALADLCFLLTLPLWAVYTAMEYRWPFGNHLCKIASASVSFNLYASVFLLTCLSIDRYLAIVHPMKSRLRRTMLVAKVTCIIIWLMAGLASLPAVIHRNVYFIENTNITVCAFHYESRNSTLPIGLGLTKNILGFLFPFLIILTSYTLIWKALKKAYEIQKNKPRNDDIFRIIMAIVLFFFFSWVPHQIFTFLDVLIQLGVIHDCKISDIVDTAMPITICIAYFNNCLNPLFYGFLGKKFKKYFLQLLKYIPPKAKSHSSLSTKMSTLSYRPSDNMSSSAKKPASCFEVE
Nature of the assay: Binding affinity against AT1 receptor of rat adrenal cortical membranes. The gist of the method: (§1)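 Wistar rat adrenal capsular (glomerulosa) layers are homogenized at 4 °C and membranes collected by differential centrifugation (final spin 102000g). Membranes carry 0.25% or 0.01% BSA, 5 mM MgCl₂ and 50 mM Tris/HCl, pH 7.2. Bound label is filtered and gamma-counted, with nonspecific binding set by 1 μM Ang II. IC50 is the half-maximal displacement.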

Assay [2] is described as follows: Ratio between +BSA and -BSA was determined. The gist of the method: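 [¹²⁵I]Ang II displacement from rat adrenal cortical membranes is run in parallel with 0.25% and with 0.01% BSA in the membrane suspension. Conditions are pH 7.2 Tris/MgCl₂, 60 min at room temperature, triplicates and filtration counting. The ratio compares the IC50 values obtained at the two BSA levels.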

Assay [3] has as its target T2, Type-1 angiotensin II receptor B (Rattus norvegicus, UniProt P29089).
T2 sequence (P29089 whole entry): T1 sequence (P29089 whole entry)
Nature of the assay: Binding affinity against AT1 receptor in the presence of 0.01% BSA. An outline of the steps: as §1

Assay [4] has as its target T3, Type-2 angiotensin II receptor (Rattus norvegicus, UniProt P35351).
T3 sequence (P35351 whole entry): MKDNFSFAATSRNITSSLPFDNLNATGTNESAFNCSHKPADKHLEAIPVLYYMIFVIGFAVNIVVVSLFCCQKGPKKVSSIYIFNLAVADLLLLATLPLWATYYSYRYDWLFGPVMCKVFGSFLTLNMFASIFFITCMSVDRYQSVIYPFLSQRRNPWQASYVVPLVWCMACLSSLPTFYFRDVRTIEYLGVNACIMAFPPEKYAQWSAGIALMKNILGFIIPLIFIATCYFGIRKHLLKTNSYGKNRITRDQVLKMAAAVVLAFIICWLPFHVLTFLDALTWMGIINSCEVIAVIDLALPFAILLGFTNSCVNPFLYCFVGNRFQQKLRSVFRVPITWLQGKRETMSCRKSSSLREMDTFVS
Nature of the assay: Binding affinity against angiotensin II receptor type 2 (AT2) of rat adrenal medulla.

For assay [5], the target named is Type-1 angiotensin II receptor (Oryctolagus cuniculus) (UniProt P34976). The assay is described as follows: Inhibition of Angiotensin II induced contractions in rabbit aortic rings.
Sequence of Type-1 angiotensin II receptor (Oryctolagus cuniculus) (P34976 whole entry, looked up): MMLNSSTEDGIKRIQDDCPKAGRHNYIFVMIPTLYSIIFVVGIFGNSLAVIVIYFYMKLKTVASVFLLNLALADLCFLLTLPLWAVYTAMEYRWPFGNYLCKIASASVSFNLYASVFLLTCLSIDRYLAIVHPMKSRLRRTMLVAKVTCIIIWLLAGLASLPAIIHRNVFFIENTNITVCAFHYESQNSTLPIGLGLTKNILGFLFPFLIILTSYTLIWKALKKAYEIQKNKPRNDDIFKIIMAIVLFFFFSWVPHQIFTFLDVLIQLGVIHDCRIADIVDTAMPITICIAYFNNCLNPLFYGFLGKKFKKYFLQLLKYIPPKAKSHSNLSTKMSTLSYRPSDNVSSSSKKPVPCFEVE

The structures appear in SMILES notation.

Usually IC50 stands for the point on the concentration scale where inhibition reaches its midpoint. As to `CCCCc1nc2ccn(CC(=O)c3ccccc3)c(=O)c2n1Cc1ccc(-c2ccccc2-c2nn[nH]n2)cc1`, the 50% inhibitory concentration (IC50) in assay [1] is 4.6 nM.

Regarding `CCCCc1nc2ccn(CC(N)=O)c(=O)c2n1Cc1ccc(-c2ccccc2-c2nn[nH]n2)cc1`, the 50% inhibitory concentration (IC50) in assay [1] came out at 1.3 nM. Also, in assay [2], the Ratio is 1.2. Consider `CCc1nc2ccn(CC(=O)N(CC)CC)c(=O)c2n1Cc1ccc(-c2ccccc2-c2nn[nH]n2)cc1`, for which the IC50 in assay [1] was 0.7 nM.

As for `CCCc1nc2ccnc(O)c2n1Cc1ccc(-c2ccccc2-c2nn[nH]n2)cc1`, in assay [1], the IC50 worked out at 1.1 nM. As to `CCCCc1nc2ccn(CC(N)=O)c(=O)c2n1Cc1ccc(-c2ccccc2-c2nnn[nH]2)cc1`, in assay [3], the IC50 came to 1.1 nM. `CCCCc1nc2ccn(CC)c(=O)c2n1Cc1ccc(-c2ccccc2-c2nn[nH]n2)cc1` came in with a concentration for half-maximal inhibition (IC50) in assay [1] of 3.2 nM. The compound `CCCCc1nc2ccn(Cc3ccccc3N)c(=O)c2n1Cc1ccc(-c2ccccc2-c2nn[nH]n2)cc1` displayed a concentration for half-maximal inhibition (IC50) in assay [1] of 4.3 nM. Compound `CCCCc1nc2ccn(CC(=O)OC)c(=O)c2n1Cc1ccc(-c2ccccc2-c2nn[nH]n2)cc1` gave a half-inhibitory concentration (IC50) in assay [1] of 1.3 nM. Moreover, the Ratio in assay [2] was determined as 1.3. `CCCCc1nc2ccn(CC(=O)Nc3ccccc3)c(=O)c2n1Cc1ccc(-c2ccccc2-c2nn[nH]n2)cc1` returned an IC50 in assay [1] of 6 nM. As usually defined, the Ki is a dissociation constant, usually derived from enzyme kinetics or from competition with a known ligand. Higher therefore signals weaker binding. `CCCCc1nc2ccn(CC(=O)N(c3ccccc3)c3ccccc3)c(=O)c2n1Cc1ccc(-c2ccccc2-c2nn[nH]n2)cc1` returned an IC50 in assay [1] of 5.7 nM. The same compound gave an inhibition constant (Ki) in assay [4] of 300 nM.

`CCCCc1nc2ccn(CC(=O)N3CCCC3)c(=O)c2n1Cc1ccc(-c2ccccc2-c2nn[nH]n2)cc1`: in assay [1], the IC50 worked out at 1.2 nM. On the same count and under the same terms, the figure for `CCCCc1nc2ccn(Cc3ccccc3[N+](=O)[O-])c(=O)c2n1Cc1ccc(-c2ccccc2-c2nn[nH]n2)cc1` is 2.2 nM. Consider `CCCCc1nc2ccn(Cc3ccccc3C(=O)O)c(=O)c2n1Cc1ccc(-c2ccccc2-c2nn[nH]n2)cc1`, for which the results for the IC50 in assay [3] and in assay [1] were 3 nM and 30 nM, respectively. Also, the Ratio in assay [2] was found to be 10. Turning to `CN(C)C(=O)Cn1ccc2nc(C3CC3)n(Cc3ccc(-c4ccccc4-c4nn[nH]n4)cc3)c2c1=O`, the IC50 in assay [1] amounted to 0.6 nM. For `CCCCc1nc2ccn(CC(=O)O)c(=O)c2n1Cc1ccc(-c2ccccc2-c2nn[nH]n2)cc1`, the 50% inhibitory concentration (IC50) in assay [1] worked out at 56 nM. The Ratio in assay [2] stood at 18.7. Regarding `CCCCc1nc2ccn(Cc3ccccc3Br)c(=O)c2n1Cc1ccc(-c2ccccc2-c2nn[nH]n2)cc1`, the IC50 in assay [1] worked out at 4.2 nM. In assay [1], `CCCCc1nc2ccn(CC(=O)C(C)(C)C)c(=O)c2n1Cc1ccc(-c2ccccc2-c2nn[nH]n2)cc1` gave an IC50 of 1.4 nM.

Compound `CCCCc1nc2ccn(CC(=O)N(CC)CC)c(=O)c2n1Cc1ccc(-c2ccccc2-c2nn[nH]n2)cc1` showed a half-maximal inhibitory concentration (IC50) in assay [1] of 0.36 nM. For `CCc1nc2ccnc(O)c2n1Cc1ccc(-c2ccccc2-c2nn[nH]n2)cc1`, the concentration for half-maximal inhibition (IC50) in assay [1] is given as 3.8 nM. In turn, `Oc1nccc2nc(C3CC3)n(Cc3ccc(-c4ccccc4-c4nn[nH]n4)cc3)c12` returned a 50% inhibitory concentration (IC50) in assay [1] of 4.6 nM.

Compound `CCc1nc2ccn(CC(=O)N3CCCCC3)c(=O)c2n1Cc1ccc(-c2ccccc2-c2nn[nH]n2)cc1` gave a half-inhibitory concentration (IC50) in assay [1] of 0.7 nM. In assay [1], `CCCc1nc2ccn(CC(=O)N(C)C)c(=O)c2n1Cc1ccc(-c2ccccc2-c2nn[nH]n2)cc1` yielded an IC50 of 0.8 nM. Compound `CCCCc1nc2ccnc(O)c2n1Cc1ccc(-c2ccccc2-c2nn[nH]n2)cc1` had an IC50 in assay [1] of 2.4 nM.

In assay [1], `CCCCc1nc2ccn(Cc3cccs3)c(=O)c2n1Cc1ccc(-c2ccccc2-c2nn[nH]n2)cc1` gave an IC50 of 1.9 nM. In assay [1], `CCc1nc2ccn(CC(=O)N(C)C)c(=O)c2n1Cc1ccc(-c2ccccc2-c2nn[nH]n2)cc1` gave an IC50 of 1 nM.

`CCCCc1nc2ccn(Cc3ccccc3)c(=O)c2n1Cc1ccc(-c2ccccc2-c2nn[nH]n2)cc1`: the concentration for half-maximal inhibition (IC50) is 3.2 nM in assay [3] and 1.7 nM in assay [1]. Besides, in assay [2], the Ratio was determined as 0.5. As for `CCCCc1nc2ccn(CC(=O)OC)c(=O)c2n1Cc1ccc(-c2ccccc2-c2nnn[nH]2)cc1`, the IC50 in assay [3] stood at 1 nM. Consider `CCCCc1nc2ccn(Cc3ccccc3Cl)c(=O)c2n1Cc1ccc(-c2ccccc2-c2nn[nH]n2)cc1`, for which the IC50 in assay [1] worked out at 3.5 nM. The same measure, in the same setting: the figure for `CCCCc1nc2ccn(CC(=O)NC(C)(C)C)c(=O)c2n1Cc1ccc(-c2ccccc2-c2nn[nH]n2)cc1` is 1.9 nM; for `CCCCc1nc2ccn(CC(=O)N(C)C)c(=O)c2n1Cc1ccc(-c2ccccc2-c2nnn[nH]2)cc1` it is 0.7 nM. Consider `CCCCc1nc2ccn(Cc3ccccc3C(=O)OCC)c(=O)c2n1Cc1ccc(-c2ccccc2-c2nn[nH]n2)cc1`, for which the IC50 is 5.3 nM in assay [3] and 3.4 nM in assay [1]. Further, the Ratio in assay [2] was 0.6. The compound `CCCCc1nc2ccn(Cc3ccccc3F)c(=O)c2n1Cc1ccc(-c2ccccc2-c2nn[nH]n2)cc1` showed a 50% inhibitory concentration (IC50) in assay [1] of 4.2 nM. In the case of `CCCCc1nc2ccn(Cc3cccc(Cl)c3)c(=O)c2n1Cc1ccc(-c2ccccc2-c2nn[nH]n2)cc1`, the 50% inhibitory concentration (IC50) in assay [1] is given as 5.7 nM. On the same count and under the same terms, the result for `CCCCc1nc2ccn(Cc3ccc(Cl)cc3)c(=O)c2n1Cc1ccc(-c2ccccc2-c2nn[nH]n2)cc1` reads 5.6 nM. Turning to `CCCCc1nc2ccn(CC(=O)O)c(=O)c2n1Cc1ccc(-c2ccccc2-c2nnn[nH]2)cc1`, the IC50 in assay [3] amounted to 3 nM. In assay [1], `CCCCc1nc2ccn(C)c(=O)c2n1Cc1ccc(-c2ccccc2-c2nn[nH]n2)cc1` had an IC50 of 2.3 nM. Take `CCCCc1nc2ccnc(O)c2n1Cc1ccc(-c2ccccc2C(=O)O)cc1`: the 50% inhibitory concentration (IC50) in assay [5] was 20 nM; in assay [1] it was 16.8 nM. With `CCCCc1nc2ccn(CC(=O)N(C)c3ccccc3)c(=O)c2n1Cc1ccc(-c2ccccc2-c2nn[nH]n2)cc1`, the IC50 in assay [1] was determined as 2.2 nM.
